Data reported in ChEMBL document CHEMBL3390837, “Bridged tetrahydroisoquinolines as selective NADPH oxidase 2 (Nox2) inhibitors” (Medchemcomm, 2013).

What was measured:
[1] = target: T1, NADPH oxidase 1 (Homo sapiens, UniProt Q9Y5S8); assay: Inhibition of full length human NOX1 transfected in COS 22 cells assessed as inhibition of constitutive ROS generation by chemiluminescence assay
T1 sequence (Q9Y5S8 whole entry): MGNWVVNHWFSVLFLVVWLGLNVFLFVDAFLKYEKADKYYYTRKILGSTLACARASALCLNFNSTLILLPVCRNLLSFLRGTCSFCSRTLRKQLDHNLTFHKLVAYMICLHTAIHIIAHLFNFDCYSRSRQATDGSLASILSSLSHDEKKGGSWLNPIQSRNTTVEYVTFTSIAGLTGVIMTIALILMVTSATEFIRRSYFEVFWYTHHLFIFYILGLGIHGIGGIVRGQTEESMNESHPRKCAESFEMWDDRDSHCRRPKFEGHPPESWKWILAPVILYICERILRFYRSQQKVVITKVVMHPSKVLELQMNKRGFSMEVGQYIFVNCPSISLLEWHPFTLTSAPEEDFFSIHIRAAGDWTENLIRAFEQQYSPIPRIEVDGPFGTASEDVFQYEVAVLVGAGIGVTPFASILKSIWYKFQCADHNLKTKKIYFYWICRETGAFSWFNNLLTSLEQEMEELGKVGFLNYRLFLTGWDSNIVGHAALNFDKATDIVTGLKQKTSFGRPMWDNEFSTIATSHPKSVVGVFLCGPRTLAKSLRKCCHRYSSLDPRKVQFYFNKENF

[2] = target: T2, NADPH oxidase 2 (Homo sapiens, UniProt P04839); assay: Inhibition of full length human NOX2 transfected in COS 22 cells assessed as inhibition of Phorbol 12-myristate 13-acetate-stimulated ROS generation by chemiluminescence assay; format: cell-based
T2 sequence (P04839 whole entry): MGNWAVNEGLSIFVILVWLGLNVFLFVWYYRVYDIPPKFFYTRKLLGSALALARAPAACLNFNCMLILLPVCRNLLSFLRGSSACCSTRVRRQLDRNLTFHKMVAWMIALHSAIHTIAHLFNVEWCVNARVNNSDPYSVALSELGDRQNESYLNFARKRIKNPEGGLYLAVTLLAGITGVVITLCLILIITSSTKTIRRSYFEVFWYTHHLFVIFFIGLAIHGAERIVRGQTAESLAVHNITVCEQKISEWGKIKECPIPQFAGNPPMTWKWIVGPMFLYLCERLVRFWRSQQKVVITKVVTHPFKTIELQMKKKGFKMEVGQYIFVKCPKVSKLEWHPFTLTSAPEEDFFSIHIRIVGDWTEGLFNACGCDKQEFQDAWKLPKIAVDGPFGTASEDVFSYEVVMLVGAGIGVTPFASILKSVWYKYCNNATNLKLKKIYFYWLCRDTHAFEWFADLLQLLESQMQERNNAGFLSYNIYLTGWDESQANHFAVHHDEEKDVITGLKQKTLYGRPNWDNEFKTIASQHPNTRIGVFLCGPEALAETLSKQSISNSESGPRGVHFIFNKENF
Summary of the method: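 COS-Nox2 (COS-7 stably expressing human p22phox, Nox2, p47phox, p67phox) plated in OPTIMEM at 2.5 x 10³ cells/well; 10 min at 37 °C in PBS with L-012, then stimulated with 5 µM PMA; luminescence followed over time; superoxide specificity checked with SOD 150 U/mL. IC50 by three-parameter non-linear fit, Hill slope 1, top/bottom fixed 100/0.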

[3] = target: T2, NADPH oxidase 2; assay: Inhibition of full length human NOX2 transfected in COS 22 cells assessed as inhibition of Phorbol 12-myristate 13-acetate-stimulated ROS generation by measuring H2O2 production by fluorescence assay in presence of superoxide dismutase; format: cell-based
Summary of the method: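 Intact COS-Nox2 cells in Hepes pH 7.4 buffer with 0.1 mM Amplex Red, 0.32 U/ml HRP and 150 U/mL SOD, drug 15 min at 37 °C; started with 5 µM PMA; fluorescence monitored 1 h at 37 °C; rate as RFU/min minus unstimulated cells; % of vehicle control.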

[4] = target: T3, NADPH oxidase 5 (Homo sapiens, UniProt Q96PH1); assay: Inhibition of full length human NOX5 transfected in HEK cells assessed as inhibition of ionomycin-stimulated ROS generation by chemiluminescence assay; format: cell-based, HEK293
T3 sequence (Q96PH1 whole entry): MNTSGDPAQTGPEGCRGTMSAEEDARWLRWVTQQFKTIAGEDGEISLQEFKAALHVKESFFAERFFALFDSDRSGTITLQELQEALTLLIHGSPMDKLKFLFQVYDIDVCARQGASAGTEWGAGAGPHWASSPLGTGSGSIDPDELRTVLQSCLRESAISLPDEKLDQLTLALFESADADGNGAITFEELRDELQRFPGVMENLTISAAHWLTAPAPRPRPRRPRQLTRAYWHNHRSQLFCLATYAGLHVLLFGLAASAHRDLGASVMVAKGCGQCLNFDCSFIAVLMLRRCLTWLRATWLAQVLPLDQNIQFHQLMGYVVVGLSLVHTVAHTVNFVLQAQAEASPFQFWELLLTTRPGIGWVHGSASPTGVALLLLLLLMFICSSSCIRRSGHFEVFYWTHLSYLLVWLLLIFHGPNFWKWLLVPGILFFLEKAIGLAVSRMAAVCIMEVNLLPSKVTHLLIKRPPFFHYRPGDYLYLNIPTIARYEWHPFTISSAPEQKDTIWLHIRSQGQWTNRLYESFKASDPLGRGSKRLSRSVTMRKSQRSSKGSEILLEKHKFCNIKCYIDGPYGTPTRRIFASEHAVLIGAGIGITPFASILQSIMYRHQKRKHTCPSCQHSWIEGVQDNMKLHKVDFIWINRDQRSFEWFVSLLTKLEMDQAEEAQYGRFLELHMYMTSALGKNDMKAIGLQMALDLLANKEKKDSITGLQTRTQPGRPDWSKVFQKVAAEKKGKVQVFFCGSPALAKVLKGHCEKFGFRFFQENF
Summary of the method: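 HEK-Nox5 cells at 5 × 10⁴ cells/well in OPTIMEM, 10 min at 37 °C in PBS with L-012, then stimulated with 1 µM PMA/0.1 µM ionomycin; luminescence over time; SOD 150 U/mL used to confirm superoxide specificity. IC50 by three-parameter fit, Hill slope 1, top/bottom fixed 100/0.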

[5] = target: T4, NADPH oxidase 4 (Homo sapiens, UniProt Q9NPH5); assay: Inhibition of full length human NOX4 transfected in COS 22 cells assessed as inhibition of ROS generation by measuring H2O2 production by fluorescence assay
T4 sequence (Q9NPH5 whole entry): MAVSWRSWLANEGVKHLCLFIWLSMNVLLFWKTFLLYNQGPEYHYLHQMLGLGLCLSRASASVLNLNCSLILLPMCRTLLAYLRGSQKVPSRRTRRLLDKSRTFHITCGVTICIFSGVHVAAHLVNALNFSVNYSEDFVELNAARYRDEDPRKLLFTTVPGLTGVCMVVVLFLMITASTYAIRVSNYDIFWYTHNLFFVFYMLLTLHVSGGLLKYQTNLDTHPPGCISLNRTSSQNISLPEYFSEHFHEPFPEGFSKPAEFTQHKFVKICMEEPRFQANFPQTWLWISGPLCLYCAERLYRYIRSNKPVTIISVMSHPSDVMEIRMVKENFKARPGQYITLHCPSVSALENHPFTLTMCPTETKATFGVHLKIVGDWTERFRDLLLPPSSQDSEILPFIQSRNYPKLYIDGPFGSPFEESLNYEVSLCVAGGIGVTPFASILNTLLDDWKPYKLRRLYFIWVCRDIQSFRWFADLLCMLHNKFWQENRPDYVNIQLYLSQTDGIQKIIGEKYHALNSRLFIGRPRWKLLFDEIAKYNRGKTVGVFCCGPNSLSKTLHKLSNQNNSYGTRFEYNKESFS

[6] = target: Xanthine dehydrogenase/oxidase (Bos taurus, UniProt P80457); assay: Inhibition of bovine milk xanthine oxidase assessed as hypoxanthine-stimulated ROS generation by measuring H2O2 production at 25 to 50 uM by fluorescence assay; settings: cattle
Chain of Xanthine dehydrogenase/oxidase (P80457 whole entry): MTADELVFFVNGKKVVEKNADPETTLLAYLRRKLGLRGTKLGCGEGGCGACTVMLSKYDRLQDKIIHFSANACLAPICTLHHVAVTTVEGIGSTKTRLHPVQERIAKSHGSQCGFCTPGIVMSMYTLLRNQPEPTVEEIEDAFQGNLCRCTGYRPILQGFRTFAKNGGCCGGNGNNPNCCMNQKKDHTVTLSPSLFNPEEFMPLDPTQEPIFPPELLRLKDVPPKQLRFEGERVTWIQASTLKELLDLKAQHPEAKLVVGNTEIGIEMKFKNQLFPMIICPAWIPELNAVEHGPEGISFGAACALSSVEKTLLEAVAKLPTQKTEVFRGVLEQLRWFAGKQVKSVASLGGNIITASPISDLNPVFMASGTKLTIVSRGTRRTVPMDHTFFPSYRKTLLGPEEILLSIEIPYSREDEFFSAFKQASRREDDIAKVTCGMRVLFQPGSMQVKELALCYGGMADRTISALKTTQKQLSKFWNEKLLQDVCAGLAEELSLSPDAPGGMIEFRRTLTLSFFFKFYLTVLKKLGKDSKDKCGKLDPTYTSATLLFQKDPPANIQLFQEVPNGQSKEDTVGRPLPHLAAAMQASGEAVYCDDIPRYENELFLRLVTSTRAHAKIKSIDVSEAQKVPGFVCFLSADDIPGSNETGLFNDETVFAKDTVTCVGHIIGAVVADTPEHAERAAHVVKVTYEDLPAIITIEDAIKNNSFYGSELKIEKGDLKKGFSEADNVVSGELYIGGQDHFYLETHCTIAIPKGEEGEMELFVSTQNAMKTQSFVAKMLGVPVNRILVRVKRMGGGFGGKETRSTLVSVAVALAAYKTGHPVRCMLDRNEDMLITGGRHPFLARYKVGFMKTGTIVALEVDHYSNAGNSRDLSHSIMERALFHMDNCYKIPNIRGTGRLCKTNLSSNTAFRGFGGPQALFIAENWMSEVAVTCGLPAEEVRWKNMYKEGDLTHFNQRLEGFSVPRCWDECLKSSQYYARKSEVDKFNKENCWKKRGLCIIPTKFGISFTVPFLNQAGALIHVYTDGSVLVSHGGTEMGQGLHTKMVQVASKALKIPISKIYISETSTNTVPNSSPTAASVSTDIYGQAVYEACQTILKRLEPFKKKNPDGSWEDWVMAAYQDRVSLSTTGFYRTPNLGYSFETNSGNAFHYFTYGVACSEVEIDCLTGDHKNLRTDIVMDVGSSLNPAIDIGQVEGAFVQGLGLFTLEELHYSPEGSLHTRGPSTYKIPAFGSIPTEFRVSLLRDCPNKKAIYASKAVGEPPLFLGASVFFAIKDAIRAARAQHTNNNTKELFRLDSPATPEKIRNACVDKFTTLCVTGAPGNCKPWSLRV

| SMILES | IC50 ([1]; read-out: IC50) [µM] | IC50 ([2]; read-out: IC50) [µM] | IC50 ([3]; read-out: IC50) [µM] | IC50 [4] [µM] | IC50 ([5]; read-out: IC50) [µM] | inhibition (INH) [6] | IC50 ([5]; cos 22) | IC50 ([1]; cos 22) | IC50 ([2]; cos 22) | IC50 ([3]; cos 22) |
| --- | --- | --- | --- | --- | --- | --- | --- | --- | --- | --- |
| C=C(C)C[C@H]1[C@H]2c3ccccc3[C@H](CC2(C)C)N1Cc1cccc(F)c1 (racemic) | > 100 | 68 | 30 | 50 | > 100 | Not Active |  |  |  |  |
| C=C(C)C[C@H]1[C@H]2c3c(Br)cccc3[C@H](CC2(C)C)N1Cc1ccc2c(c1)OCO2 (racemic) | > 100 | 88 | 40 | > 100 | > 100 | Not Active |  |  |  |  |
| C=C(C)C[C@H]1[C@H]2c3c(Br)cccc3[C@H](CC2(C)C)N1Cc1cccs1 (racemic) | > 100 | 38 | 32 | > 100 |  | Not Active | Not Active |  |  |  |
| C=C(C)C[C@H]1[C@H]2c3c(-c4ccc(Cl)c(Cl)c4)cccc3[C@H](CC2(C)C)N1Cc1ccc2c(c1)OCO2 (racemic) | > 100 | > 100 | > 100 | > 100 |  | Not Active | Not Active |  |  |  |
| [Cl-].c1ccc2c(c1)[I+]c1ccccc1-2 [DIPHENYLENEIODONIUM CHLORIDE] |  |  |  |  |  | Not Active |  |  |  |  |
| C=C(C)C[C@H]1[C@H]2c3c(Br)cccc3[C@H](CC2(C)C)N1Cc1ccnc2ccccc12 (racemic) | > 100 | > 100 | > 100 | > 100 |  | Not Active | Not Active |  |  |  |
| C=C(C)C[C@H]1[C@H]2c3c(Br)cccc3[C@H](CC2(C)C)N1CCCCC (racemic) | > 100 | 20 | 20 | > 100 | > 100 | Not Active |  |  |  |  |
| C=C(C)C[C@H]1[C@H]2c3c(Br)cccc3[C@H](CC2(C)C)N1Cc1cccc(F)c1 (racemic) | > 100 | 68 | 51 | 79 | > 100 | Not Active |  |  |  |  |
| C=C(C)C[C@H]1[C@H]2c3c(-c4ccc(Cl)c(Cl)c4)cccc3[C@H](CC2(C)C)N1CCCCC (racemic) | > 100 | > 100 | 79 | > 100 | > 100 | Not Active |  |  |  |  |
| C=C(C)C[C@H]1[C@H]2c3c(Br)cccc3[C@H](CC2(C)C)N1Cc1cc(C)on1 (racemic) | > 100 | 48 | 12 | 31 | > 100 | Not Active |  |  |  |  |
| C=C(C)C[C@@H]1N[C@H]2CC(C)(C)[C@@H]1c1c(-c3ccc(Cl)c(Cl)c3)cccc12 (racemic) | > 100 | 9 | 64 | 14 | > 100 | Not Active |  |  |  |  |
| C=C(C)C[C@@H]1N[C@H]2CC(C)(C)[C@@H]1c1ccccc12 (racemic) | > 100 | > 100 | > 100 | > 100 |  | Not Active | Not Active |  |  |  |
| C=C(C)C[C@H]1[C@H]2c3c(Br)cccc3[C@H](CC2(C)C)N1S(C)(=O)=O (racemic) |  | > 100 | 27 | > 100 | > 100 | Not Active |  | Not Active |  |  |
| C=C(C)C[C@@H]1N[C@H]2CC(C)(C)[C@@H]1c1c(-c3cccnc3)cccc12 (racemic) |  |  |  |  |  | Not Active |  |  | Not Active | Not Active |
